One test deals with Aspergillus niger. The experiment in a line: Antimicrobial activity against Aspergillus niger (ATCC 16404). The test is classed as functional. A digest of the protocol:
(§1)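 Spores came from Eugon agar slants grown 1 week at 32 °C, suspended at 10⁶/mL in Eugon broth or saline, and applied by Steers replicator. The lowest inhibitory concentration was read after 48-72 h at 32 °C.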

Test [1] has as its system Trichophyton benhamiae. As to the kind of experiment: Compound was tested for the antimicrobial activity against Trichophyton mentagrophytes (ATCC 4807); Range is 12.5-25. The test is classed as functional, Arthroderma benhamiae. A digest of the protocol:
as §1

Test [2] relates to Candida albicans. As to the kind of experiment: Compound was tested for the antimicrobial activity against Candida albicans (ATCC 10231, NRRL Y-477); Range is 50 to >100. The test is classed as functional. A digest of the protocol: (§2)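 Agar dilution MIC. Stocks and twofold serial dilutions in DMF or 50% aqueous DMF were mixed 1:100 into molten Eugon agar, giving final 100, 50, 25, 12.5, 6.2, 3.1 mcg/mL (further dilutions sometimes) and ≤1% DMF. Inocula came from 24 h Eugon agar slants at 32 °C, suspended at 10⁶ cells/mL and applied with a Steers replicator. MIC (lowest concentration inhibiting growth) was read after 24 h at 32 °C.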

Test [3] concerns Candida albicans. As to the kind of experiment: Compound was tested for the antimicrobial activity against Candida albicans (ATCC 10231, NRRL Y-477); Range is 25 to >100. The test is classed as functional. The essentials:
as §2

Test [4] concerns Enterococcus faecalis. As to the kind of experiment: Antimicrobial activity against Streptococcus faecalis (ATCC 10541). The test is classed as functional. The essentials: as §2
Test [5] concerns Staphylococcus aureus. The experiment in a line: Antimicrobial activity against Staphylococcus aureus (ATCC 6538, NRRL B2747); Range is <3.1-6.2. The test is classed as functional. The essentials: as §2
The subject of test [6] is Trichophyton benhamiae. As to the kind of experiment: Compound was tested for the antimicrobial activity against Trichophyton mentagrophytes (ATCC 4807); Range is 6.2-25. Type of test: functional, Arthroderma benhamiae. The essentials: as §1
Test [7] deals with Trichophyton benhamiae. The experiment in a line: Antimicrobial activity against Trichophyton mentagrophytes (ATCC 4807). The test is classed as functional, Arthroderma benhamiae. A digest of the protocol: as §1
For test [8], the system named is Trichophyton benhamiae. The experiment in a line: Compound was tested for the antimicrobial activity against Trichophyton mentagrophytes (ATCC 4807); Range is <3.1-6.2. Type of test: functional, Arthroderma benhamiae. A digest of the protocol:
as §1

For test [9], the system named is Candida albicans. As to the kind of experiment: Compound was tested for the antimicrobial activity against Candida albicans (ATCC 10231, NRRL Y-477); Range is 12.5-100. Type of test: functional. A digest of the protocol:
as §2

Test [10] relates to Staphylococcus aureus. As to the kind of experiment: Compound was tested for the antimicrobial activity against Staphylococcus aureus (ATCC 6538, NRRL B2747); Range is 6.2-12.5. Type of test: functional. A digest of the protocol:
as §2

In test [11] the test system is Trichophyton benhamiae. As to the kind of experiment: Compound was tested for the antimicrobial activity against Trichophyton mentagrophytes (ATCC 4807); Range is <3.1-12.5. Type of test: functional, Arthroderma benhamiae. A digest of the protocol: as §1
Test [12] relates to Enterococcus faecalis. As to the kind of experiment: Compound was tested for the antimicrobial activity against Streptococcus faecalis (ATCC 10541); Range is 25-50. The test is classed as functional. A digest of the protocol:
as §2

Test [13] has as its system Candida albicans. As to the kind of experiment: Compound was tested for the antimicrobial activity against Candida albicans (ATCC 10231, NRRL Y-477); Range is 50-100. Type of test: functional. A digest of the protocol:
as §2

The subject of test [14] is Staphylococcus aureus. As to the kind of experiment: Antimicrobial activity against Staphylococcus aureus (ATCC 6538, NRRL B2747). The test is classed as functional. The essentials: as §2
The test system of test [15] is Trichophyton benhamiae. As to the kind of experiment: Compound was tested for the antimicrobial activity against Trichophyton mentagrophytes (ATCC 4807); Range is 25-50. Type of test: functional, Arthroderma benhamiae. A digest of the protocol:
as §1

Test [16] deals with Candida albicans. As to the kind of experiment: Compound was tested for the antimicrobial activity against Candida albicans (ATCC 10231, NRRL Y-477); Range is 100 to >100. The test is classed as functional. A digest of the protocol: as §2
The subject of test [17] is Trichophyton benhamiae. As to the kind of experiment: Compound was tested for the antimicrobial activity against Trichophyton mentagrophytes (ATCC 4807); Range is 6.2-12.5. Type of test: functional, Arthroderma benhamiae. The essentials:
as §1

In test [18] the test system is Candida albicans. As to the kind of experiment: Antimicrobial activity against Candida albicans (ATCC 10231, NRRL Y-477). The test is classed as functional. A digest of the protocol:
as §2

Test [19] has as its system Candida albicans. As to the kind of experiment: Compound was tested for the antimicrobial activity against Candida albicans (ATCC 10231, NRRL Y-477); Range is 25-50. The test is classed as functional. A digest of the protocol: as §2

Molecules are shown by their SMILES. ≈ marks a conversion by molar mass, not a printed value. A value given as a limit tells only on which side of the number the result lay.

As a reminder, the MIC is the lowest concentration found to suppress growth. For `C=C1C(=O)c2ccccc2OC1c1ccc(N(C)C)cc1` (stereo not drawn), the MIC in the test on Aspergillus niger was 100 µg/mL (≈ 358 µM); against Trichophyton benhamiae [1] it was 12.5 µg/mL (≈ 44.7 µM).
For `C=C1C(=O)c2ccccc2OC1c1ccc(OC)cc1` (stereo not drawn), the values for the minimum inhibitory concentration (MIC) in the test on Candida albicans [2] and in the test on Trichophyton benhamiae [1] were above 50 µg/mL and 12.5 µg/mL (≈ 46.9 µM), respectively.
`C=C1C(=O)c2ccccc2OC1c1ccc2ccccc2c1` (stereo not drawn): the MIC was above 100 µg/mL against Aspergillus niger; above 25 µg/mL in the test with Candida albicans [3]; 50 µg/mL (≈ 175 µM) in the test with Enterococcus faecalis [4]; below 3.1 µg/mL in the test with Staphylococcus aureus [5]; 6.2 µg/mL (≈ 21.7 µM) against Trichophyton benhamiae [6].
In the test on Trichophyton benhamiae [7], `C=C1C(=O)c2cc(C)ccc2OC1c1ccccc1` (stereo not drawn) displayed a minimum inhibitory concentration (MIC) of 6.2 µg/mL (≈ 24.8 µM).
On to `C=C1C(=O)c2ccccc2OC1c1ccc(C)cc1` (stereo not drawn), for which the minimal inhibitory concentration (MIC) in the test with Trichophyton benhamiae [8] is below 3.1 µg/mL.
For `CN(C)CC1C(=O)c2ccccc2OC1c1ccccc1` (stereo not drawn), the values for the MIC with Candida albicans [9], against Staphylococcus aureus [10] and in the test with Trichophyton benhamiae [11] were 12.5 µg/mL (≈ 44.4 µM), 6.2 µg/mL (≈ 22 µM) and below 3.1 µg/mL, respectively.
Take `C=C1C(=O)c2ccccc2OC1c1ccc(Cl)cc1Cl` (stereo not drawn): the minimal inhibitory concentration (MIC) turned out to be 25 µg/mL (≈ 81.9 µM) against Enterococcus faecalis [12] and 6.2 µg/mL (≈ 20.3 µM) with Trichophyton benhamiae [6].
`C=C1C(=O)c2ccccc2OC1(C)C`: the minimal inhibitory concentration (MIC) against Aspergillus niger was above 100 µg/mL; in the test with Candida albicans [13] it was 50 µg/mL (≈ 266 µM); with Enterococcus faecalis [4], above 100 µg/mL; in the test with Staphylococcus aureus [14], above 100 µg/mL; in the test with Trichophyton benhamiae [15], 25 µg/mL (≈ 133 µM).
Regarding `C=C1C(=O)c2ccccc2OC1(c1ccccc1)c1ccncc1` (stereo not drawn), the MIC with Trichophyton benhamiae [1] is 12.5 µg/mL (≈ 39.9 µM); against Candida albicans [16], above 100 µg/mL.
For the compound `C=C1C(=O)c2ccccc2OC1(c1ccccc1)c1cccs1` (stereo not drawn), inhibition of growth against Trichophyton benhamiae [6] (MIC) required 6.2 µg/mL (≈ 19.5 µM).
As for `C=C1C(=O)c2ccc(OC)cc2OC1c1ccc(Cl)cc1` (stereo not drawn), the MIC with Candida albicans [3] was above 25 µg/mL; in the test with Staphylococcus aureus [5], below 3.1 µg/mL; against Trichophyton benhamiae [17] it was 6.2 µg/mL (≈ 20.6 µM).
On to `CN(C)CC1(C)C(=O)c2ccccc2OC1c1ccccc1` (stereo not drawn), for which the MIC in the test on Aspergillus niger, in the test with Candida albicans [18], with Enterococcus faecalis [4], in the test on Staphylococcus aureus [14] and against Trichophyton benhamiae [7] was above 50 µg/mL throughout.
On to `C=C1C(=O)c2ccccc2OC1c1ccc(C#N)cc1` (stereo not drawn), for which the MIC against Trichophyton benhamiae [6] was 6.2 µg/mL (≈ 23.7 µM).
On to `C=C1COc2ccccc2C1=O`, for which the MIC was 100 µg/mL (≈ 624 µM) against Aspergillus niger; 25 µg/mL (≈ 156 µM) against Candida albicans [19]; 100 µg/mL (≈ 624 µM) in the test with Enterococcus faecalis [4]; 50 µg/mL (≈ 312 µM) against Staphylococcus aureus [14]; 6.2 µg/mL (≈ 38.7 µM) in the test on Trichophyton benhamiae [17].

Source of the values: ChEMBL document CHEMBL1121696, “Antimicrobial 3-methyleneflavanones” (1981).
